A selection: hits, their analogues and other compounds. The true share with any hit is near 2.7%.
NTR1 ag: NTR1 (human) agonism; AID 493036; activation, % at 20 µM; NTR1-U2OS beta-arrestin-GFP spot imaging, agonist mode; 330,000 compounds, 0.17% hits; P30989;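 active = activation at or above 40% of the spot to cytoplasm intensity ratio, with at least 20 cells analyzed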;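 also: 0% = DMSO without peptide and 100% = 100 nM NTR1 peptide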
PREPL inhibitor: human PREPL enzyme inhibition. Q4J6C6. recombinant PREPL, fluorescence polarization activity-based probe. inhibition, % at 5.96 µM. 320,000 compounds, 0.68% hits. AID 2751; in the data active = inhibition above about 43%;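 also: 0% = enzyme with DMSO and 100% = wells lacking enzyme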
Target sequence (Q4J6C6 whole entry, looked up): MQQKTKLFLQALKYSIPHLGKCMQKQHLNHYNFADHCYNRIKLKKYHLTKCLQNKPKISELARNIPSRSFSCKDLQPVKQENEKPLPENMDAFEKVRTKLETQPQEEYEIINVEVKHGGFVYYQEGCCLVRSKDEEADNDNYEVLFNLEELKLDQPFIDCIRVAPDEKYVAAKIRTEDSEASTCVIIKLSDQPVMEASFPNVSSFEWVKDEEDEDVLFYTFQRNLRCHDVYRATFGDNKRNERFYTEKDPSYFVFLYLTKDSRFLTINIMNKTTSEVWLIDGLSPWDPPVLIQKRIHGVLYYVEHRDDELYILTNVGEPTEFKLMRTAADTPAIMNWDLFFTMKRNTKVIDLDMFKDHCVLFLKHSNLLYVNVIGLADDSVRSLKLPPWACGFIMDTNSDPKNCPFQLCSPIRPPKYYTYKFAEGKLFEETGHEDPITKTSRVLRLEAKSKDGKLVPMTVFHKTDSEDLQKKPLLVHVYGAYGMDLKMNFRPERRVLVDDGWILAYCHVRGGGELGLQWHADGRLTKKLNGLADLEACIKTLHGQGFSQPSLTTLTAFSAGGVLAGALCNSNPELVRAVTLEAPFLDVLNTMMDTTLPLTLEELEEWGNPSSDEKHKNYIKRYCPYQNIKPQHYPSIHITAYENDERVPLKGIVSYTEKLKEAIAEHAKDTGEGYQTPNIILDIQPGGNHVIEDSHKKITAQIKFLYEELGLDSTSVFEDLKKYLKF
HTR2A ag: agonists of mouse serotonin 5-HT2A receptor (HTR2A); CHO-K1 mHTR2A beta-arrestin complementation, luminescence; percent of 30 µM serotonin response; P35363; activation, % at 7.6 µM; 360,000 compounds, 0.66% hits;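 active = activation above a run cutoff, the mean activation of all tested compounds plus 3 SD, cut at about 14% in these data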;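 also: 0% = plate median of compound wells and 100% = 30 µM serotonin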
MC4R ag barr: human MC4R agonism via beta-arrestin; P32245; U2OS MC4R beta-arrestin complementation, luminescence; percent of melanotan II response, DMSO zero; 360,000 compounds, 0.98% hits; activation, % at 8.9 µM;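 active = activation above a per-plate cutoff, the mean activation of sample wells on that plate plus 3 SD, cut at about 8% in these data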
MC4R antagonist: blocks human MC4R cAMP signaling | MC4R-expressing cells, MTII-stimulated cAMP, LANCE TR-FRET | inhibition, % at 6.5 µM | 360,000 compounds, 0.48% hits | P32245;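 active = inhibition above its plate's cutoff, the mean of tested wells on that plate plus 3 SD, cut at about 29% in these data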;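 also: 0% = Melanotan II alone and 100% = Melanotan II plus saturating MCL0020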
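Material: U2OS-MC4R stable cell line | Reagent: Melanotan II challenge after compound preincubation | Doses: One concentration, 6.5 µM nominal | Incubation: 30-min compound preincubation, 1-h Melanotan II challenge, 1-h detection, room temperature | Signal: TR-FRET cAMP assay | Replicates: One well per compound, no replicates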
Hep lipid drop: modulators of hepatic lipid droplet formation; AML12 mouse hepatocytes, oleate lipid droplets, BODIPY imaging; inhibition, % at 6.5 µM; 240,000 compounds, 0.4% hits; AID 1656;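 active = lipid droplet intensity inhibited by at least 50%, with more than 500 cells counted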
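System: AML12 hepatocytes (mouse). Probe or stimulus: oleic acid at 100 µM to induce lipid droplet formation. Times: overnight treatment with compound plus oleate. Detection: Image-based BODIPY and DAPI two-channel analysis. Evaluation: percent inhibition of filter-corrected integrated lipid droplet intensity per well.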
MC4R barr ag: human MC4R beta-arrestin agonism confirmation; shares compounds with MC4R ag barr; U2OS MC4R beta-arrestin recruitment, luminescence; scaled DMSO 0%, Melanotan II 100%; activation, % at 8.9 µM; 2,400 compounds, 31% hits; AID 602192;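 active = mean activation across replicates above the hit cutoff set in the earlier primary screen, cut at about 8% in these data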
MOR DOR agonist: activates mu-delta opioid heterodimer, MC4R agonist counter-screen | 2,400 compounds, 5.8% hits | activation, % at 9.2 µM | U2OS PathHunter beta-arrestin, beta-gal luminescence; percent of deltorphin B response, DMSO zero | shares compounds with MC4R ag barr;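 active = mean activation across replicates exceeds the hit threshold derived in the earlier primary screen, cut at about 18% in these data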;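 also: 100% = deltorphin B at 0.9 µM final and 0% = DMSO alone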
* = called active by the depositor; . = not tested or not shown.

SMILES	NTR1 ag	PREPL inhibitor	HTR2A ag	MC4R ag barr	MC4R antagonist	Hep lipid drop	MC4R barr ag	MOR DOR agonist
COc1ccc(C)cc1NC(=O)COC(=O)c1ccc2c(c1)OCO2	4.5	0.8	-2.5	12.9*	2.5	.	-3.9	2.9
CCOC(=O)COc1c(/C=N\OC)cc(Cl)cc1OC	0.3	-9.4	0.8	-0.9	-4.4	-2.8	.	.
Cc1ccc(NC(=O)c2cc(-c3cccc(O)c3)on2)cc1C	12.7	1.7	-0.6	9.6*	4.8	.	-0.7	7.7
COc1ccc(C(NC(=O)c2cc(OC)ccc2OC)c2ccccc2)cc1 (stereo unspecified)	1.9	6.0	-5.3	1.0	2.3	-20.6	.	.
CCCc1c(C(=O)Nc2ccc(C(F)(F)F)cc2)cnn1-c1ccccc1	0.5	14.1	-4.5	10.4*	-3.2	2.3	-3.9	5.5
CCOc1ccc(C(=O)Nc2ccc(NC(=O)c3ccco3)c(Cl)c2)cc1Br	15.9	-0.2	2.4	36.4*	0.7	.	5.9	15.7
COC(=O)c1c(NC(=O)Nc2ccc(Cl)cc2)sc(C)c1C	-5.3	1.2	2.7	10.2*	0.0	-1.1	2.1	9.3
O=C(Nc1ccccc1)Nc1ccccc1C(=O)NCC1CC1	-0.9	1.5	2.1	4.7	-3.2	-2.0	.	.
COc1cc(C2C(C#N)=C(N)Oc3n[nH]c(C)c32)cc2c1OCO2 (stereo unspecified)	0.0	-4.2	4.8	-2.0	0.1	.	.	.
COc1ccc(NC(=O)COC(=O)c2ccc3c(c2)OCCO3)cc1OC	3.1	-2.4	9.1	16.8*	14.0	.	9.0*	3.1
COc1ccc(NC(=O)c2sc3cc(C(F)(F)F)cnc3c2-c2cccs2)cc1	1.6	-9.2	1.4	9.8*	3.4	11.9	-0.9	3.0
CC1(C)CC[C@]2(CO)CC[C@]3(C)C(=CCC4[C@@]5(C)CC[C@H](O)[C@@](C)(CO)C5CC[C@]43C)[C@@H]2C1 (stereo partly specified)	7.6	11.7	5.0	11.1*	5.1	.	15.0*	3.2
COc1ccc(C2/C(=C(/O)c3ccccc3)C(=O)C(=O)N2c2ccccn2)cc1OC (stereo unspecified)	1.0	4.2	3.6	-1.8	-6.3	-4.2	.	.
O=C(Nc1ccccc1CC[N+](=O)[O-])N1CCN(c2ccccc2)CC1	1.1	11.5	6.7	0.5	15.3	-7.6	.	.
Cc1ccc(-n2nc(C)c(=O)c(-c3ccccc3)c2NC(=O)C(C)C)cc1	-0.5	3.2	2.3	0.2	0.6	-13.7	.	.
CCOc1ccc(C2CC(c3ccc(CC)cc3)n3nc(N)nc3N2)cc1 (stereo unspecified)	5.7	37.1	-2.3	3.8	1.5	-1.5	.	.
CC1CC(C)CN(S(=O)(=O)c2ccc(C(=O)Nc3sccc3C(N)=O)cc2)C1 (stereo unspecified)	18.8	-4.8	-2.5	13.5*	4.8	-3.9	13.6*	10.7
CN(C)CCN(C(=O)/C=C/c1cccs1)c1nc2c(F)cc(F)cc2s1	10.4	17.5	-4.2	20.9*	8.2	-18.5	4.6	13.5
CC(=O)Nc1ccc(C=NNc2ccc([N+](=O)[O-])cn2)cc1	.	.	-0.1	-3.1	1.2	.	.	.
O=C(Nc1cccc(F)c1)Nc1nnc([C@@H]2O[C@H](CO)[C@@H](O)[C@H]2O)s1	.	.	6.5	-0.8	0.5	.	.	.
COc1ccc(OC)c(-c2cc(C(=O)NCc3ccc(Cl)cc3)no2)c1	5.2	3.7	1.7	10.4*	23.8	-1.4	1.3	2.1
O=C(NC1CCCCCC1)c1c2c(nc3ccccc13)CCN(Cc1ccccc1)C2	-0.9	10.3	-4.6	0.2	13.1	-5.1	.	.
Cc1ccccc1OCC(=O)NC(=S)Nc1cccc2cc(O)ccc12	31.5	23.4	-3.3	15.7*	6.4	22.7	22.6*	9.0
Cc1ccc([N+](=O)[O-])cc1NC(=O)c1ccc(CSc2ccccc2)cc1	-0.9	5.1	-4.8	13.6*	5.2	-1.1	7.3	4.4
O=C(O)c1ccccc1C(=O)c1cccc2c(F)cccc12	.	.	-1.3	-1.7	9.2	.	.	.
SMILES	NTR1 ag	PREPL inhibitor	HTR2A ag	MC4R ag barr	MC4R antagonist	Hep lipid drop	MC4R barr ag	MOR DOR agonist
CCCOc1ccc(C(=O)c2ccccc2C(=O)O)cc1OCCC	0.9	6.3	11.0	1.7	6.8	14.6	.	.
CCOC(=O)Cc1csc(NC(=O)c2sc3nc4cc(C)ccc4cc3c2N)n1	3.3	31.5	5.3	38.9*	11.3	8.2	24.9*	2.5
Cc1ccc(C(=O)O)cc1NCc1ccncc1	-1.2	10.8	3.8	0.0	-0.9	-0.5	.	.
COc1ccccc1N/C=C(\C#N)c1nc2ccccc2[nH]1	-0.9	23.6	-3.7	11.1*	4.2	-10.7	0.7	4.7
CCOC(=O)c1ccc(NC(=O)Cn2cc3c(n2)CCC(C)C3)cc1 (stereo unspecified)	0.6	-0.2	3.7	13.3*	3.0	-19.2	2.1	5.0
O=C(CCl)N(Cc1ccccc1)c1ccccc1	-0.6	9.8	3.8	19.7*	-0.1	-1.2	14.9*	18.2*
Cc1ccc(-n2c(C)cc(/C=N/NC(N)=S)c2C)cc1	1.5	26.4	3.6	-1.7	4.3	-2.5	.	.
Cc1nc(CSc2nnc3scc(-c4ccc(Cl)cc4)n23)cs1	0.8	-45.1	-4.8	-3.3	8.4	0.0	.	.
COc1ccc(NC(=O)CC2C(=O)N(c3ccc(F)cc3)C(=S)N2NC(=O)c2ccc(Cl)cc2)cc1 (stereo unspecified)	3.0	-5.9	-0.7	2.7	-2.6	22.0	.	.
O=C(OCC(=O)N1CCCC1)c1ccccc1C(=O)c1ccccc1	-0.1	7.2	1.9	-2.1	-1.8	.	.	.
CC(C)COc1ccc(S(=O)(=O)NNC(=O)c2cc3ccccc3o2)cc1	6.6	-66.2	8.4	11.3*	14.0	34.2	11.6*	10.4
COc1ccc(C(=O)COC(=O)c2ccc(-n3cnnn3)cc2)c(OC)c1	4.5	-8.4	-17.9	13.5*	10.9	.	4.9	5.8
Cc1cccn2c(=O)c3cc(C(=O)NCCc4ccccc4)sc3nc12	8.0	6.4	-4.2	17.7*	-0.2	4.6	13.0*	2.8
COc1ccc(OC)c2sc(NC(=O)CCSc3ccccc3)nc12	28.2	10.9	3.0	11.0*	-0.2	-2.3	2.0	8.2
O=C(COC(=O)c1ccc(Cl)c(Cl)c1)NC1CCCC1	1.2	9.5	-5.8	0.0	3.3	3.8	.	.
CCOc1cccc2sc(N(CCN(C)C)C(=O)/C=C/c3cccs3)nc12	1.4	21.1	-6.1	15.0*	-2.5	14.6	3.4	8.9
CC1Cc2ccccc2N1C(=O)CO/N=C/c1ccccc1OC(F)F (stereo unspecified)	1.8	-3.7	2.4	0.4	19.1	15.8	.	.

Source: PubChem BioAssay (several laboratories)
